In paper PMC9366947 (ACS Omega, 2022):
Marks after values point to notes of the source that are not given here.

How the values were obtained:
[1] = Oral dose pharmacokinetics; format: in vivo, Sprague–Dawley rats; conditions: rat; for AUC(0-t) / Kp / Kp at 24 h / Cmax: male, Sprague-Dawley, po, 2 mg/kg; for Kp / Kp at 24 h: brain/plasma; for Cmax (brain): oral 2 mg/kg, Table 1
Summary of the method: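 Adult male Sprague–Dawley rats, cassette dosing by oral gavage at 2.0 mg/kg (0.4 mg/mL in 0.25% methyl cellulose/water), n=3 per time point (15 min, 40 min, 2 h, 6 h, 24 h). Under ketamine/xylazine i.p., blood taken by cardiac puncture and brains collected. Brain homogenised in methanol; plasma and brain extracts cleaned up by solid-phase extraction and quantified by UPLC–MS/MS. Values are means.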

[2] = Partition coefficient; format: physicochemical; conditions: n-octanol/water, shake flask
Summary of the method: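 Miniaturised shake flask. Octanol stock (1000 μg/mL) mixed with presaturated n-octanol and presaturated water, shaken overnight at 500 rpm, then centrifuged 20 min at 16 000 RCF. Both layers read by UV absorbance at 300 nm against calibration curves; run in triplicate.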

[3] = system: pentylenetetrazol-induced clonic and tonic convulsions in mice; assay: PTZ seizures after oral dosing in mice; format: in vivo, C57BL/6N mice; conditions: for peak time of efficacy / effect on latency to produce convulsions: 10 mg/kg oral, 70 mg/kg PTZ; for effect on latency to produce convulsions: 2 to 8 h after dosing; for lethality/number tested, 2 h: 2 h pretreatment; for lethality/number tested, 2 h / lethality/number tested, 4 h / lethality/number tested, 8 h: 60 min observation
Summary of the method: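 Male C57BL/6N mice dosed orally (1% carboxymethylcellulose, 10 mL/kg). After the pretreatment interval, PTZ 70 mg/kg s.c. in 0.9% NaCl. Lethality and latency to death recorded over 60 min. Deaths compared with the vehicle + PTZ group by Fisher's exact test; n=6–7 per group.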

[4] = Kinetic; format: physicochemical; conditions: water, 37 °C
[5] = Thermodynamic equilibrium solubility in water and other solvents; format: physicochemical; conditions: spectroscopic method
[6] = oral, 4 h pretreatment, PTZ 70 mg/kg
[7] = oral, 8 h pretreatment, PTZ 70 mg/kg

C#Cc1ccc2c(c1)C(c1ccccn1)=NCc1c(-c3cnco3)ncn1-2 [KRM-II-81, 5-(8-Ethynyl-6-(pyridin-2-yl)-4H-benzo[f]imidazo[1,5-a][1,4]diazepin-3-yl)oxazole]
AUC(0-t) ([1]; brain): 2.69 µM·h | Kp [1]: 0.32 | Kp at 24 h [1]: 0.77 | AUC(0-t) ([1]; plasma): 3.59 µM·h | Cmax ([1]; plasma): 1830 nM | Cmax (brain) [1]: 594.2 nM | log P [2]: 1.763 ± 0.12 | peak time of efficacy [3]: about 2 h | effect on latency to produce convulsions [3]: approximately a doubling of the latency to produce convulsions | lethality/number tested, 2 h ([3]; oral, PTZ 70 mg/kg): 0/6 ^a | lethality/number tested, 4 h [3, 6]: 0/6 ^a | lethality/number tested, 8 h [3, 7]: 0/6 ^a

C#Cc1ccc2c(c1)C(c1ccccn1)=NCc1c(-c3cnco3)ncn1-2.Cl [KRM-II-81·HCl, 2-(8-Ethynyl-3-(oxazol-5-yl)-4H-benzo[f]imidazo[1,5-a][1,4]diazepin-6-yl)pyridin-1-ium Chloride]
AUC(0-t) ([1]; brain): 2.66 µM·h | Kp [1]: 0.52 | Kp at 24 h [1]: 1 | AUC(0-t) ([1]; plasma): 2.66 µM·h | Cmax ([1]; plasma): 1320 nM | Cmax (brain) [1]: 689.1 nM | log P [2]: 0.53 ± 0.06 | peak time of efficacy [3]: about 2 h | effect on latency to produce convulsions [3]: approximately a doubling of the latency to produce convulsions | lethality/number tested, 2 h ([3]; oral, PTZ 70 mg/kg): 0/6 ^a | latency to death, 4 h [3, 6]: 15.68 s | lethality/number tested, 4 h [3, 6]: 1/6 | latency to death, 8 h [3, 7]: 43.00 s | lethality/number tested, 8 h [3, 7]: 1/6 | persistence in solution state (supersaturation) vs free base [4]: remain in the solution state for a longer period of time | improvement in water solubility, salt form vs free base [5]: Approximately 13 fold
